From the M2OR odorant receptor database
Substitutions are numbered along the chain they refer to.

The compounds below were run on T1, OR8B2 L164F. Conditions: stereoisomer not certain.
T1 sequence (whole entry): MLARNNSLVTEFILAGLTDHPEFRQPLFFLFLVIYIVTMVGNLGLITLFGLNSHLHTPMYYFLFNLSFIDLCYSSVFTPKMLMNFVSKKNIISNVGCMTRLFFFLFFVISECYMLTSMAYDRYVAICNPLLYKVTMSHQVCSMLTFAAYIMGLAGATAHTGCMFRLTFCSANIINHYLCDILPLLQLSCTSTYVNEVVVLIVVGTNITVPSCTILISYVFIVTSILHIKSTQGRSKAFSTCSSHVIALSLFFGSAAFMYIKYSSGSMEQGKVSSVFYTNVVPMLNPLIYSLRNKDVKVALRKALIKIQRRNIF
Procedure, shortened: (§1)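 Transient luciferase assays in mammalian cell lines were common, though methods varied by source. The values come from published papers and their supplementary material, with extra details from the original authors when needed. Responsive refers to a measured signal the original authors judged statistically different from baseline, and non-responsive (inactive) to the remainder.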
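Also: active if original authors judged signal statistically different from baseline.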

| SMILES | odorant receptor agonist call |
| --- | --- |
| CC1=C(O)C(=O)OC1C (stereo unspecified) | inactive |
| CCCCCCC=CCCC=O | inactive |
| CCC1OC(=O)C(O)=C1C (stereo unspecified) | inactive |
| CCC1OC(C)=C(O)C1=O (stereo unspecified) | inactive |
| CCCC(S)CCOC(C)=O (stereo unspecified) | inactive |
| CC1=C(O)C(=O)C(C)O1 (stereo unspecified) | inactive |
| Cc1cnc(C)c(C)n1 | inactive |
| CC1=NC(C)C(C)S1 (stereo unspecified) | inactive |

Each compound was assayed on T2, OR8B2 S273F. Conditions: stereoisomer not certain.
T2 sequence (whole entry): T1 sequence (whole entry) with F164L, S273F
Procedure, shortened: as §1

| SMILES | odorant receptor agonist call |
| --- | --- |
| CC1=C(O)C(=O)OC1C (stereo unspecified) | inactive |
| CCCCCCC=CCCC=O | inactive |
| CCC1OC(=O)C(O)=C1C (stereo unspecified) | inactive |
| CCC1OC(C)=C(O)C1=O (stereo unspecified) | inactive |
| CCCC(S)CCOC(C)=O (stereo unspecified) | inactive |
| CC1=C(O)C(=O)C(C)O1 (stereo unspecified) | inactive |
| Cc1cnc(C)c(C)n1 | inactive |
| CC1=NC(C)C(C)S1 (stereo unspecified) | inactive |

These compounds were tested against T3, OR8B3 (Homo sapiens) (UniProt Q8NGG8). Conditions: stereoisomer not certain.
T3 sequence (whole entry): T1 sequence (whole entry) with R24Q, I34V, T47I, N94Y, R100Q, F164L, T205I, T208M
Procedure, shortened: as §1

| SMILES | odorant receptor agonist call |
| --- | --- |
| CC(CO)CS (stereo unspecified) | inactive |
| CCC(S)C(C)CO (stereo unspecified) | inactive |
| CC1=C(O)C(=O)OC1C (stereo unspecified) | inactive |
| CCCCCCC=CCCC=O | inactive |
| CCCCC(S)C(C)CO (stereo unspecified) | inactive |
| CCCCCC(=O)C(C)C(C)=O (stereo unspecified) | inactive |
| CC(=O)c1c(C)c([N+](=O)[O-])c(C(C)(C)C)c([N+](=O)[O-])c1C | inactive |
| CCC1OC(=O)C(O)=C1C (stereo unspecified) | inactive |
| CCC1OC(C)=C(O)C1=O (stereo unspecified) | inactive |
| CCCCCC(S)C(C)CO (stereo unspecified) | inactive |
| CCCC(S)CCOC(C)=O (stereo unspecified) | inactive |
| CC1=C(O)C(=O)C(C)O1 (stereo unspecified) | inactive |
| Cc1cnc(C)c(C)n1 | inactive |
| CC1CCCCCCCCCCCCC(=O)C1 (stereo unspecified) | inactive |
| CC1=NC(C)C(C)S1 (stereo unspecified) | inactive |
